ChEMBL document CHEMBL4725431, “Harmaline Analogs as Substrate-Selective Cyclooxygenase-2 Inhibitors” (ACS Med Chem Lett, 2020)

Legend:
[1] = biological target: T1, Prostaglandin G/H synthase 2 (Mus musculus, UniProt Q05769); assay: Inhibition of mouse COX2 using arachidonic acid as substrate preincubated for 3 mins followed by substrate addition and measured for 30 sec by LC/MS analysis
T1 sequence (Q05769 whole entry): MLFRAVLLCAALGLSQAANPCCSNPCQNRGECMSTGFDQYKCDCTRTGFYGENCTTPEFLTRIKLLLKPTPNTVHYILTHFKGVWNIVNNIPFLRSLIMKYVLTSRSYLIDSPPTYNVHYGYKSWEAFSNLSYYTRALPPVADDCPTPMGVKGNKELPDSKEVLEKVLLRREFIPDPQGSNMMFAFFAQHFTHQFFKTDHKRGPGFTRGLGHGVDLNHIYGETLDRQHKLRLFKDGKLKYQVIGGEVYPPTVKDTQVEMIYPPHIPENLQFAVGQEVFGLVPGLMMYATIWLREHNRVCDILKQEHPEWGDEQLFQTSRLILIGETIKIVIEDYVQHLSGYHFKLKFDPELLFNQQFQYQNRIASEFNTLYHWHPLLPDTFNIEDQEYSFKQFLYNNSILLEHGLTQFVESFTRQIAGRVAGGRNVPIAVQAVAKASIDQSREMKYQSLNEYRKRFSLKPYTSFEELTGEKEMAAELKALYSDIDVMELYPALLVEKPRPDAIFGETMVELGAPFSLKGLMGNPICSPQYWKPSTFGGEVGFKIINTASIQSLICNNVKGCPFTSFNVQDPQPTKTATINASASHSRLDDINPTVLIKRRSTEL
Summary of the method: (§1)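 Purified murine COX-2 (40 nM in footnote; 50 nM in methods) with 100 nM heme and 1 μM PPHP in 50 mM Tris-HCl pH 8.0, 0.5 mM phenol, 5% DMSO final. Five inhibitor concentrations up to 1 μM plus solvent control. Substrate (AA or 2-AG, 5 μM) added at 37 °C for 30 s. Quenched with solvent containing PGE2-d4/PGE2G-d5. Products measured by LC-MS/MS SRM.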

[2] = biological target: T2, Prostaglandin G/H synthase 1 (Ovis aries, UniProt P05979); assay: Inhibition of ovine COX1 using [1-14C]AA as substrate preincubated for 20 mins followed by substrate addition and measured for 30 sec by thin layer chromatography analysis
T2 sequence (P05979 whole entry): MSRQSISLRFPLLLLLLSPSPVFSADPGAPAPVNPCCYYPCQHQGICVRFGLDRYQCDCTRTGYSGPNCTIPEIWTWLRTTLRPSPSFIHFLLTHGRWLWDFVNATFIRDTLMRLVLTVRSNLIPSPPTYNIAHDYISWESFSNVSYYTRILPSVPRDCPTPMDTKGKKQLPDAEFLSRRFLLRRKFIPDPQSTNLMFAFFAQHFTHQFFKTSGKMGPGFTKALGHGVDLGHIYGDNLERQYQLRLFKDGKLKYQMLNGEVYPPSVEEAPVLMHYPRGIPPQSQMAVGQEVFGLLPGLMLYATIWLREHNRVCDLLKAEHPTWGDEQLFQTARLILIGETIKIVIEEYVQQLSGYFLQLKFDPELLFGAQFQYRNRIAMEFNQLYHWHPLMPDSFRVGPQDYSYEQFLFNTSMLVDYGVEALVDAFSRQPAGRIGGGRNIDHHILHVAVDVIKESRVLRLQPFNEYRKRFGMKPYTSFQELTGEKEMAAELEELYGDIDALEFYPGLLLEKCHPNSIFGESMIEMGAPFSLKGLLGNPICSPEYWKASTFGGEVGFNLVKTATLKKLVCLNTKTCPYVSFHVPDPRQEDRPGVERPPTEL
Summary of the method: (§2)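 Purified enzyme (murine COX-2 at 63 nM, ovine COX-1 at 22.5 nM), hematin-reconstituted, in 100 mM Tris-HCl pH 8.0 with 500 μM phenol. Several inhibitor concentrations or DMSO vehicle preincubated 20 min, then [1-14C]AA 5 μM added at 37 °C for 30 s. Stopped by ether/methanol/citrate pH 4.0 extraction. Radiolabelled PGs separated on TLC and quantified by radioactivity scanning. Run in triplicate.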

[3] = biological target: T1, Prostaglandin G/H synthase 2; assay: Inhibition of mouse COX2 using [1-14C]AA as substrate preincubated for 20 mins followed by substrate addition and measured for 30 sec by thin layer chromatography analysis; summary of the method: as §2
[4] = biological target: T1, Prostaglandin G/H synthase 2; assay: Inhibition of mouse COX2 using 2-arachidonylglycerol as substrate preincubated for 3 mins followed by substrate addition and measured for 30 sec by LC/MS analysis; summary of the method: as §1

Row | SMILES | IC50 [1] | IC50 [2] | IC50 [3] | IC50 [4]
1 | COc1ccc2c(c1)c1c(n2Cc2ccc(Cl)cc2)C(C)=NCC1 | > 1000 nM | > 4000 nM | 2100 nM | > 1000 nM
2 | COc1ccc2[nH]c3c(c2c1)CCN=C3C | > 1000 nM | > 4000 nM | > 4000 nM | > 1000 nM
3 | COc1cccc2[nH]c3c(c12)CCN=C3C | > 1000 nM | > 4000 nM | > 4000 nM | > 1000 nM
